The text below walks through data of ChEMBL document CHEMBL4393722, “Development of the "hidden" multifunctional agents for Alzheimer's disease” (Eur J Med Chem, 2019).

The structures appear in SMILES notation. pIC50: −log10 of the molar value. The source made the active and inactive calls. The rule behind the calls is not given here.

The species named for series [1] is Danio rerio. As to the kind of experiment: Cognition enhancement in aluminium chloride-induced Alzheimer's disease zebra fish model assessed as Dyskinesia recovery rate at 1 uM treated from 3 dpf to 5 dpf relative to control. Type of series: functional. The gist of the method: (§1)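 Zebrafish larvae were exposed to 150 µM AlCl₃ from 3 to 5 dpf and co-treated with compound at 1, 5 or 25 µM over the same window, 30 fish per group. DRR and RE values were calculated from the average swimming speed of treated fish.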

A short description of series [2]: Stability of the compound in simulated intestinal fluid measured up to 60 mins by HPLC analysis. Type of series: ADME. As to conditions: simulated gi fluid, 1 h. The gist of the method:
(§2)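 The compound was incubated separately in human plasma, human liver microsomes, simulated gastric fluid and simulated intestinal fluid. Remaining compound was quantified by HPLC at 5, 15, 30, 45 and 60 min.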

Series [3] deals with Amyloid-beta precursor protein (Homo sapiens) (UniProt P05067). The series can be described thus: Inhibition of HFIP-pretreated amyloid beta (1 to 42) (unknown origin) self- aggregation at 20 uM after 72 hrs by thioflavin-T fluorescence assay relative to control.
Chain of Amyloid-beta precursor protein (Homo sapiens) (P05067 whole entry): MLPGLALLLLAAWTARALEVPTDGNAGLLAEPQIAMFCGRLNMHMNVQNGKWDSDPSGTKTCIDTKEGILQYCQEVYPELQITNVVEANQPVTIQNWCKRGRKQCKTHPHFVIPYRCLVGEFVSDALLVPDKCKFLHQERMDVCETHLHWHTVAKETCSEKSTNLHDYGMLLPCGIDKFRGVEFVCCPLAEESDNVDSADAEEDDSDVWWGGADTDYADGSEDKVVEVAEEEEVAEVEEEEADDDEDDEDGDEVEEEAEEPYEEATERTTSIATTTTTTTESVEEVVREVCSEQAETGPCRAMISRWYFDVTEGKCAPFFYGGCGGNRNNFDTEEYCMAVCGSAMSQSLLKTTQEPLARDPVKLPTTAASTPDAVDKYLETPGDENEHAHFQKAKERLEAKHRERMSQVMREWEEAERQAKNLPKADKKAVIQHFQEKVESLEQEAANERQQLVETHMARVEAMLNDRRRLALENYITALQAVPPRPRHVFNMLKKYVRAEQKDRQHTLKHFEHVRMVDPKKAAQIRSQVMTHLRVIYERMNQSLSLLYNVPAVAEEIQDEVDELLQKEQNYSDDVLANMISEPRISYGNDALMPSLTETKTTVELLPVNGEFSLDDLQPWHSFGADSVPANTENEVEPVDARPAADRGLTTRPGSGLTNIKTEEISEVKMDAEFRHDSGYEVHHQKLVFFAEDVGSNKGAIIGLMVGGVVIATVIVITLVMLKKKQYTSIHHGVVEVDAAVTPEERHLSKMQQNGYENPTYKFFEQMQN
The nature of series [4]: AUC (0 to t) in Sprague-Dawley rat brain at 25 mg/kg, iv by HPLC analysis. Type of series: ADME, organism-based. The method in brief:
(§3)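 Male Sprague–Dawley rats were given a single intravenous dose of 25 mg/kg. Drug levels were followed by microdialysis of blood and brain, alongside plasma. AUC0–t, AUC0–∞, MRT and CLz were derived from the concentration–time curves, n=6, reported as mean ± SD.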

For series [5], the species on record is Danio rerio. The series can be described thus: Cognition enhancement in aluminium chloride-induced Alzheimer's disease zebra fish model assessed as Dyskinesia recovery rate treated from 3 dpf to 5 dpf. In kind it is functional, organism-based. The method in brief: as §1
A short description of series [6]: Metal chelating activity assessed as compound-Cu2+ complex formation by measuring decrease in absorption with spectral shift to red end at 25 uM incubated for 5 mins in presence of 25 uM CuCl2 by UV-visible spectrophotometry.
The species named for series [7] is Danio rerio. As to the kind of experiment: Cognition enhancement in aluminium chloride-induced Alzheimer's disease zebra fish model assessed as Dyskinesia recovery rate at 25 uM treated from 3 dpf to 5 dpf relative to control. In kind it is functional. The method in brief: as §1
Series [8] in a line: Stability of compound in human plasma measured up to 60 mins by HPLC analysis. The note with it: 1 h. Type of series: ADME, cell-free. The method in brief: as §2
The species entered for series [9] is Danio rerio. The series can be described thus: Cognition enhancement in aluminium chloride-induced Alzheimer's disease zebra fish model assessed as Dyskinesia recovery rate at 5 uM treated from 3 dpf to 5 dpf relative to control. Type of series: functional. The gist of the method: as §1
For series [10], the system named is Mus musculus. The series can be described thus: Cognition enhancement in aluminium trichloride-induced amnesia mouse model assessed as total swimming time at 0.5 mg/kg administered via gastric gavage for 30 days by SMG-2 programmable water maze test (reference value: 115 +/- 19 secs). In kind it is functional.
Series [11] can be described thus: AUC (0 to infinity) in Sprague-Dawley rat blood dialysis at 25 mg/kg, iv by HPLC analysis. In kind it is ADME, organism-based. Further details: dose 25 mg/kg, route intravenous, time infinity. The note with it: blood dialysate. The gist of the method:
as §3

Series [12] is described as follows: AUC (0 to infinity) in Sprague-Dawley rat brain at 25 mg/kg, iv by HPLC analysis. In kind it is ADME, organism-based. Further details: dose 25 mg/kg, route intravenous, time infinity. The method in brief:
as §3

Series [13] has as its target Voltage-gated inwardly rectifying potassium channel KCNH2 (Homo sapiens, UniProt Q12809). As to the kind of experiment: Inhibition of human ERG expressed in CHO cells incubated for 1 min at -80 mV holding potential by manual patch clamp assay. In kind it is cell-based. For orientation: Patch clamp records ionic current or voltage across a cell membrane.
The nature of series [14]: Stability of the compound in simulated gastric fluid measured up to 60 mins by HPLC analysis. As to conditions: simulated gi fluid, 1 h. Type of series: ADME. The method in brief:
as §2

In the next series the test system is MCF7. The series can be described thus: Cytotoxicity against human MCF7 cells assessed as reduction in cell viability incubated for 24 hrs by MTT assay. Type of series: cell-based. The note with it: MCF7, 24 h. (Tetrazolium dyes change colour on reduction, which living cells bring about.)
The species named for series [15] is Danio rerio. As to the kind of experiment: Cognition enhancement in aluminium chloride-induced Alzheimer's disease zebra fish model assessed as Response efficiency at 25 uM treated from 3 dpf to 5 dpf relative to control. Type of series: functional. The gist of the method: as §1
The nature of series [16]: MRT in Sprague-Dawley rat blood dialysis at 25 mg/kg, iv by HPLC analysis. In kind it is ADME, organism-based. The note with it: blood dialysate. The method in brief: as §3
For series [17], the species on record is Danio rerio. The series can be described thus: Cognition enhancement in aluminium chloride-induced Alzheimer's disease zebra fish model assessed as Response efficiency at 1 uM treated from 3 dpf to 5 dpf relative to control. Type of series: functional. The gist of the method: as §1
The target of series [18] is Amyloid-beta precursor protein (Homo sapiens) (UniProt P05067). As to the kind of experiment: Inhibition of HFIP-pretreated amyloid beta (1 to 42) (unknown origin) self-aggregation at 20 uM after 72 hrs by uranyl acetate staining based transmission electron microscopy. The method in brief:
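Aβ1-42 was incubated alone or with compound for 72 h at 37 °C. Fibril formation was then examined by transmission electron microscopy, with curcumin as positive control.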

Series [19] has as its system Mus musculus. The series can be described thus: Cognition enhancement in aluminium trichloride-induced amnesia mouse model assessed as error times at 8 mg/kg administered via gastric gavage for 30 days by SMG-2 programmable water maze test (reference value: 20.7 +/- 4.8 secs). Type of series: functional.
Series [20] in a line: Stability of compound in human liver microsomes measured up to 60 mins by HPLC analysis. In kind it is ADME, Microsome. The note with it: 1 h. The method in brief: as §2
(In general: Liver microsomes are vesicles of endoplasmic reticulum, rich in cytochrome P450 enzymes.)

The nature of series [21]: Ratio of drug level in Sprague-Dawley rat brain to plasma at 25 mg/kg, iv by HPLC analysis. Type of series: ADME, organism-based. The note with it: read-out: BPR. The gist of the method:
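Male Sprague–Dawley rats received 25 mg/kg intravenously, with blood and brain sampled by microdialysis. The brain/plasma exposure ratio was calculated from AUC0–∞ measured in brain and plasma dialysates.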

The next series deals with A549. As to the kind of experiment: Cytotoxicity against human A549 cells assessed as reduction in cell viability incubated for 24 hrs by MTT assay. Type of series: cell-based. The note with it: A549, 24 h.
A further series deals with N2a. As to the kind of experiment: Cytotoxicity against mouse Neuro2a cells assessed as reduction in cell viability incubated for 24 hrs by MTT assay. Type of series: cell-based.
Series [22] in a line: Apparent clearance in Sprague-Dawley rat plasma at 25 mg/kg, iv by HPLC analysis. The note with it: read-out: CL(app). In kind it is ADME, organism-based. The gist of the method:
as §3

Series [23] has as its target Amyloid-beta precursor protein (Homo sapiens) (UniProt P05067). As to the kind of experiment: Inhibition of HFIP-pretreated amyloid beta (1 to 42) (unknown origin) self-aggregation at 20 uM after 48 hrs by thioflavin-T fluorescence assay.
A short description of series [24]: Apparent clearance in Sprague-Dawley rat blood dialysis at 25 mg/kg, iv by HPLC analysis. Type of series: ADME, organism-based. The note with it: blood dialysate, read-out: CL(app). The method in brief: as §3
The nature of series [25]: AUC (0 to t) in Sprague-Dawley rat plasma at 25 mg/kg, iv by HPLC analysis. In kind it is ADME, organism-based. The method in brief: as §3
The nature of series [26]: AUC (0 to t) in Sprague-Dawley rat blood dialysis at 25 mg/kg, iv by HPLC analysis. Type of series: ADME, organism-based. As to conditions: blood dialysate. The method in brief: as §3
The species named for series [27] is Danio rerio. As to the kind of experiment: Cognition enhancement in aluminium chloride-induced Alzheimer's disease zebra fish model assessed as Response efficiency at 5 uM treated from 3 dpf to 5 dpf relative to control. Type of series: functional. The gist of the method: as §1
The nature of series [28]: Metal chelating activity assessed as compound-Fe2+ complex formation at 25 uM incubated for 5 mins in presence of 25 uM FeSO4 by UV-visible spectrophotometry.
The target in series [29] is Amyloid-beta precursor protein (Homo sapiens) (UniProt P05067). As to the kind of experiment: Inhibition of HFIP-pretreated amyloid beta (1 to 42) (unknown origin) self-aggregation at 20 uM after 24 hrs by thioflavin-T fluorescence assay relative to control.
A short description of series [30]: MRT in Sprague-Dawley rat plasma at 25 mg/kg, iv by HPLC analysis. Type of series: ADME, organism-based. The gist of the method: as §3
Series [31] concerns Mus musculus. The series can be described thus: Cognition enhancement in aluminium trichloride-induced amnesia mouse model assessed as error times at 0.5 mg/kg administered via gastric gavage for 30 days by SMG-2 programmable water maze test (reference value: 20.7 +/- 4.8 secs). In kind it is functional.
The test system of series [32] is Mus musculus. The series can be described thus: Cognition enhancement in aluminium trichloride-induced amnesia mouse model assessed as error times at 2 mg/kg administered via gastric gavage for 30 days by SMG-2 programmable water maze test (reference value: 20.7 +/- 4.8 secs). Type of series: functional.
Series [33] is described as follows: AUC (0 to infinity) in Sprague-Dawley rat plasma at 25 mg/kg, iv by HPLC analysis. In kind it is ADME, organism-based. Further details: dose 25 mg/kg, time infinity, route intravenous. The method in brief:
as §3

A short description of series [34]: MRT in Sprague-Dawley rat brain at 25 mg/kg, iv by HPLC analysis. Type of series: ADME, organism-based. The gist of the method:
as §3

For series [35], the system named is Mus musculus. As to the kind of experiment: Cognition enhancement in scopolamine-induced amnesia mouse model assessed as total swimming distance at 25 mg/kg, iv administered once daily for 18 days measured after 50 mins at 5th day of training session by Morris water maze test (reference value: 785+/-351 cm). In kind it is functional.
Series [36] concerns Mus musculus. As to the kind of experiment: Cognition enhancement in scopolamine-induced amnesia mouse model assessed as escape latency at 25 mg/kg, iv administered once daily for 18 days measured after 50 mins at 5th day of training session by Morris water maze test (reference value: 63.2+/-21.1 secs). Type of series: functional.
Series [37] deals with Mus musculus. The series can be described thus: Cognition enhancement in aluminium trichloride-induced amnesia mouse model assessed as total swimming time at 8 mg/kg administered via gastric gavage for 30 days by SMG-2 programmable water maze test (reference value: 115 +/- 19 secs). Type of series: functional.
A further series deals with hERG (KCNH2) (Homo sapiens, UniProt Q12809). As to the kind of experiment: Inhibition of human ERG expressed in CHO cells at 0.1 uM incubated for 1 min at -80 mV holding potential by manual patch clamp assay relative to control. Type of series: cell-based. As to conditions: CHO cells expressing human ERG.
Chain of hERG (KCNH2) (Q12809 whole entry): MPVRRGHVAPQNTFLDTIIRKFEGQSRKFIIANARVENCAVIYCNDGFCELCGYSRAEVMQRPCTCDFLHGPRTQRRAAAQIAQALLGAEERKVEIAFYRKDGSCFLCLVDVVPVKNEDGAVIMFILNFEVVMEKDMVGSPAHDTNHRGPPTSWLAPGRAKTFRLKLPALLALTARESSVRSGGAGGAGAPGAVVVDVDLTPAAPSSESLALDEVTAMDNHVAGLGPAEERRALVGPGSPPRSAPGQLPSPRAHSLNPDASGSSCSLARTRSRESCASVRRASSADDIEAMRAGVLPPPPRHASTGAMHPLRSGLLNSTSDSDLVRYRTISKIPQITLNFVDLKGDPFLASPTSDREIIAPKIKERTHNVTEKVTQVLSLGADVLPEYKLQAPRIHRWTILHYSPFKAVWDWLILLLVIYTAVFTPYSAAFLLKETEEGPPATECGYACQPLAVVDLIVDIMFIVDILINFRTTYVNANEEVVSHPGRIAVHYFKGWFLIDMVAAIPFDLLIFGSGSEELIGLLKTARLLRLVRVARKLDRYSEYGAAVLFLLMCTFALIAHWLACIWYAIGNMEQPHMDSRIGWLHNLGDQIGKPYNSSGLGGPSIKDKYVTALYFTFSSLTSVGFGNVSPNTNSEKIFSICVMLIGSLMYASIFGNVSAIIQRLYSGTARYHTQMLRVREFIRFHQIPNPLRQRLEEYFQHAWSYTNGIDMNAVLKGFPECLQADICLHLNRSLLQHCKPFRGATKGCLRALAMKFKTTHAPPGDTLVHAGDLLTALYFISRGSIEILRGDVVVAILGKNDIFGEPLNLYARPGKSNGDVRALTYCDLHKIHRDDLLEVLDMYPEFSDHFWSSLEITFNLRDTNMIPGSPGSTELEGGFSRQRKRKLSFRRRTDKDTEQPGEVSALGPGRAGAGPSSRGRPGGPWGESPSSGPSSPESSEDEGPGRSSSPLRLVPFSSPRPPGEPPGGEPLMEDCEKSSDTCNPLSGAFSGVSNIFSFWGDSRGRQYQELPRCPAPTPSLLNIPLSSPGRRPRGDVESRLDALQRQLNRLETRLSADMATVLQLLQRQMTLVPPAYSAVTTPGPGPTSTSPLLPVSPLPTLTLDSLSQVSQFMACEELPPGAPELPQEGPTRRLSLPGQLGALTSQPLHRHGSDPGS

Chain of Voltage-gated inwardly rectifying potassium channel KCNH2 (Q12809 whole entry): as above

As to `CCN(C)C(=O)Oc1cc(C(C)N(C)C)cc2cccnc12` (configuration not stated), the Activity in the series filed under Danio rerio [1] is 70.8%; in the series listed under Danio rerio [5], “Dose-dependent effect”; in the series filed under Danio rerio [7], 121%; in the series listed under Danio rerio [9], 99.3%; in the series filed under Danio rerio [15], 70.2%; in the series filed under Danio rerio [17], 112.4%. Also, the values for the Activity in the series filed under Danio rerio [27] and in the series on Mus musculus [35] were 161.4% and 520 cm, respectively. The Stability entry in series [2], in series [8], in [14] and in [20] was “Stable” in each case. Besides, the inhibition (as a rule, the share of the control response that was lost under treatment) in [3] worked out at 66.1%; in series [23], 55.9%; in series [29], 31.3%. Further, the AUC(0-t) (as a rule, exposure summed from dosing to a finite time, without extrapolation to infinity) is 1260 ng·h/mL in [4], 7410 ng·h/mL in [25] and 2430 ng·h/mL in series [26]. The outcome in [6] and in [28] was inactive. The Time in the series on Mus musculus [10] is 73 s; in the series on Mus musculus [19], 16.8 s; in the series on Mus musculus [31] it was 15.1 s; in the series on Mus musculus [32], 18.1 s; in the series on Mus musculus [36] it was 43.8 s; in the series on Mus musculus [37], 79 s. For the same compound, the values for the area under the curve AUC(0-inf) in series [11], in series [12] and in [33] were 2450 ng·h/mL, 1270 ng·h/mL and 7460 ng·h/mL, respectively. For the same compound, the pIC50 – broadly, −log10 of the IC50, conventionally taken in molar units – in [13] is less than 4.52; with MCF7 it was less than 4.70; with A549, less than 4.70; in the series on N2a it was less than 4.70. In addition, the figures for the MRT in [16], in series [30] and in series [34] were 1.16 h, 1.53 h and 0.947 h, respectively. For the same compound, in series [18], the inhibition entry is “Active”. Besides, in [21], the Kp came out at 0.524. The clearance in series [22] was determined as 62 mL/min/kg; in series [24], 190 mL/min/kg.

At hERG (KCNH2), `COc1cc(N)c(Cl)cc1C(=O)N[C@H]1CCN(CCCOc2ccc(F)cc2)C[C@H]1OC` [REL-CISAPRIDE] yielded an inhibition at 1 min, 0.1 µM of 89%.

As for `COc1cc(/C=C/C(=O)CC(=O)/C=C/c2ccc(O)c(OC)c2)ccc1O`, the inhibition result in [18] was “Active”.
